Data: ChEMBL document CHEMBL2202970, “Nonsteroidal androgen receptor ligands: versatile syntheses and biological data” (2012)
Calls of active or inactive are those of the source. The rule behind the calls is not given here.

Experiments:
LNCaP [1] = experiment: Cytotoxicity against human LNCAP cells assessed as growth inhibition at 2 to 20 uM after 144 hrs by SRB assay; type: functional, cell-based
Outline: (§1)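 LNCaP and AR-overexpressing LNCaP-AR (3–5-fold higher AR) prostate cancer cells were incubated 144 h with scalar concentrations from 0.02 to 20 μM. Sulforhodamine B read-out was used for growth inhibition (IG50) and cytocidal (LC50) values. Results are the average of three independent experiments.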

LNCaP-AR = experiment: Cytotoxicity against human LNCaP-AR cells assessed as growth inhibition at 2 to 20 uM after 144 hrs by SRB assay relative to control; type: functional, cell-based; outline: as §1
LNCaP [2] = experiment: Cytocidal activity in against human LNCAP cells after 144 hrs by SRB assay; type: functional; conditions: read-out: LC50 (the source's name); outline: as §1
[3] = Cytocidal activity in human LNCaP-AR cells after 144 hrs by SRB assay; type: functional; conditions: read-out: LC50 (the source's name); outline: as §1
LNCaP [4] = experiment: Induction of apoptosis in human LNCAP cells at 20 uM after 144 hrs by […]; type: functional
[5] = Induction of apoptosis in human LNCaP-AR cells at 20 uM after 144 hrs by propidium iodide staining based flow cytometry analysis; type: functional
[6] = target: T1, Androgen receptor (Homo sapiens) (UniProt P10275); experiment: Agonist activity at AR receptor in human LNCAP cells at 10 nM to 10 uM by ARE-luciferase reporter gene assay; type: functional, cell-based
T1 sequence (whole entry): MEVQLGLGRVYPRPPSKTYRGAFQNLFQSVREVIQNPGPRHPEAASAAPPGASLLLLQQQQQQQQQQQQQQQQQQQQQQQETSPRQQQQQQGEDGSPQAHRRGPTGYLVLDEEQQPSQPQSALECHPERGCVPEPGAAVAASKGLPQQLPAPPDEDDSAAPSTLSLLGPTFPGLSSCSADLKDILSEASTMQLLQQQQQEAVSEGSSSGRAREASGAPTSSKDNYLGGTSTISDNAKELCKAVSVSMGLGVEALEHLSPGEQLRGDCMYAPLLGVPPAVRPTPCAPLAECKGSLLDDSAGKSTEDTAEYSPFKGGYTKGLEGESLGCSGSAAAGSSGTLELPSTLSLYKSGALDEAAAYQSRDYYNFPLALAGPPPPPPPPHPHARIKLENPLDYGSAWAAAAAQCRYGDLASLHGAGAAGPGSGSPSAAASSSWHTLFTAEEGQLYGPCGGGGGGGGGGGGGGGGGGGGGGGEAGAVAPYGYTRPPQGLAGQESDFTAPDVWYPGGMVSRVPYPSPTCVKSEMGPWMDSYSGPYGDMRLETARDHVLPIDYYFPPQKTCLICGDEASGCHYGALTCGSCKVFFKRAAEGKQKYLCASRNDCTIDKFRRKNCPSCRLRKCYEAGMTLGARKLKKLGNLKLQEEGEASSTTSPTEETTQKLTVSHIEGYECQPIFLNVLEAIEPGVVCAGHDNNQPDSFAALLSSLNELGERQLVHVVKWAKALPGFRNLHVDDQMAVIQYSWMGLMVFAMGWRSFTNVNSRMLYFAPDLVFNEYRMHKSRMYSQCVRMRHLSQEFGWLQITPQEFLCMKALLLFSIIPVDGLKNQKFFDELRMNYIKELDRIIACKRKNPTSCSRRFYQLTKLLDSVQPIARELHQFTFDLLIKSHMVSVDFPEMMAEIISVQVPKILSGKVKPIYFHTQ
Outline: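 Androgen-responsive LNCaP cells plated subconfluent (60–70%) in phenol red-free DMEM with 5% charcoal-stripped serum for 48 h, then transfected with 0.3 μg 3416-pTK-TATA-Luc ARE reporter. After 24 h, cells were exposed for 24 h to compounds (10 nM to 10 μM) without or with 10 nM R1881. Lysate luciferase expressed as fold induction; three independent experiments.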

[7] = target: T1, Androgen receptor (Homo sapiens); experiment: Antagonist activity at human AR expressed in COS7 cells receptor assessed as inhibition of R1881-induced transcriptional activation at 10 uM by ARE-luciferase reporter gene assay; type: functional, cell-based; conditions: COS-7
Outline: (§2)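 AR-negative Cos-7 cells plated subconfluent (60–70%) in phenol red-free DMEM with 5% charcoal-stripped serum for 48 h, then cotransfected with 0.3 μg 3416-pTK-TATA-Luc and 1.5 μg pSG5-hAR or empty pSG5. After 24 h, stimulated 24 h with 10 nM R1881 plus compounds. Lysate luciferase as fold induction; hAR checked by Western blot; three experiments.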

[8] = target: T1, Androgen receptor (Homo sapiens); experiment: Antagonist activity at AR receptor in human LNCAP cells assessed as inhibition of R1881-induced transcriptional activation at 10 nM to 10 uM by ARE-uciferase reporter gene assay; type: functional, cell-based
Outline: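 LNCaP cells at 60–70% confluence, plated in phenol red-free DMEM with 5% charcoal-stripped serum, then transfected after 48 h with 0.3 μg 3416-pTK-TATA-Luc reporter. 24 h later, stimulated for 24 h with 10 nM R1881 with or without test compound (10 nM–10 μM). Luciferase activity in lysates was expressed as fold induction. Three independent experiments were averaged.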

[9] = Growth inhibition in human LNCaP-AR cells after 144 hrs by SRB assay; type: functional; outline: as §1
[10] = target: T1, Androgen receptor (Homo sapiens); experiment: Antagonist activity at human AR expressed in COS7 cells receptor assessed as inhibition of androgen-induced transcriptional activation at 10 nM to 10 uM by ARE-luciferase reporter gene assay; type: functional, cell-based; conditions: COS-7; outline: as §2

C[C@](N)(CS(=O)(=O)c1ccc(F)cc1)C(=O)Nc1ccc(C#N)c(C(F)(F)F)c1
growth inhibition (GI) (LNCaP [1]): Active

Cc1ccc(S(=O)(=O)N[C@](C)(CS(=O)(=O)c2ccc(F)cc2)C(=O)Nc2ccc(C#N)c(C(F)(F)F)c2)cc1
growth inhibition (GI) (LNCaP [1]): Active
growth inhibition (GI) (LNCaP-AR): Active
CC50 (LNCaP [2]): 18.3 µM
CC50 [3]: 18.3 µM
Activity (LNCaP [4]): 80.5%
Activity [5]: 91.6%
Activity [6]: inactive
inhibition [7]: Active
inhibition [8]: Active

C[C@](O)(CS(=O)(=O)c1ccc(F)cc1)C(=O)Nc1ccc(C#N)c(C(F)(F)F)c1 [(R)-BICALUTAMIDE]
growth inhibition (GI) (LNCaP [1]): Active
growth inhibition (GI) (LNCaP-AR): inactive
CC50 (LNCaP [2]): < 1.8 µM
IG50 [9]: <1.8 µM
Activity (LNCaP [4]): 2.1%
Activity [5]: 2.1%

CC(C)(C)S(=O)(=O)N[C@](C)(CS(=O)(=O)c1ccc(F)cc1)C(=O)Nc1ccc(C#N)c(C(F)(F)F)c1
growth inhibition (GI) (LNCaP [1]): Active
growth inhibition (GI) (LNCaP-AR): Active

Cc1ccc(S(=O)(=O)N[C@@](C)(CS(=O)(=O)c2ccc(F)cc2)C(=O)Nc2ccc(C#N)c(C(F)(F)F)c2)cc1
growth inhibition (GI) (LNCaP [1]): Active

C[C@@]1(CS(=O)(=O)c2ccc(F)cc2)NC(=S)N(c2ccc(C#N)c(C(F)(F)F)c2)C1=O
growth inhibition (GI) (LNCaP [1]): Active

C[C@@](N)(CS(=O)(=O)c1ccc(F)cc1)C(=O)Nc1ccc(C#N)c(C(F)(F)F)c1
growth inhibition (GI) (LNCaP [1]): Active

CC(C)(C)S(=O)(=O)N[C@@](C)(CS(=O)(=O)c1ccc(F)cc1)C(=O)Nc1ccc(C#N)c(C(F)(F)F)c1
growth inhibition (GI) (LNCaP [1]): Active

C[C@@]1(CS(=O)(=O)c2ccc(F)cc2)NC(=O)N(c2ccc(C#N)c(C(F)(F)F)c2)C1=O
growth inhibition (GI) (LNCaP [1]): Active

C[C@@]1(COc2ccc(C#N)cc2)NC(=O)N(c2ccc(C#N)c(C(F)(F)F)c2)C1=O
Activity [10]: inactive
Activity [6]: inactive

C[C@](N)(COc1ccc(C#N)cc1)C(=O)Nc1ccc(C#N)c(C(F)(F)F)c1
Activity [10]: Active
inhibition [7]: inactive

C[C@]1(CS(=O)(=O)c2ccc(F)cc2)NC(=O)N(c2ccc(C#N)c(C(F)(F)F)c2)C1=O
growth inhibition (GI) (LNCaP [1]): Active

C[C@]1(CS(=O)(=O)c2ccc(F)cc2)NC(=S)N(c2ccc(C#N)c(C(F)(F)F)c2)C1=O
growth inhibition (GI) (LNCaP [1]): Active
